ChEMBL document CHEMBL4406880, “Design, synthesis, and bioactivity of dihydropyrimidine derivatives as kinesin spindle protein inhibitors” (Bioorg Med Chem, 2019)

Legend:
Assay type in all cases: functional
CCRF-CEM = test: Growth inhibition of human CCRF-CEM cells assessed as growth percentage at 10 uM incubated for 48 hrs by sulforhodamine B assay relative to control; conditions: read-out: Activity
Procedure, shortened: (§1)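 NCI-60 one-dose screen: cells in RPMI 1640 with 5% FBS and 2 mM L-glutamine, plated at 5,000–40,000 cells/well and preincubated 24 h at 37 °C, 5% CO2. Compound is added from a DMSO stock to a final 10 µM and incubated 48 h. Cells are TCA-fixed and stained with sulforhodamine B, read at 515 nm. Output is % growth versus untreated control, with a time-zero plate.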

A549 = test: Growth inhibition of human A549/ATCC cells assessed as growth percentage at 10 uM incubated for 48 hrs by sulforhodamine B assay relative to control; conditions: A549, 48 h, read-out: Activity; procedure, shortened: as §1
RPMI-8226 = test: Growth inhibition of human RPMI8226 cells assessed as growth percentage at 10 uM incubated for 48 hrs by sulforhodamine B assay relative to control; conditions: RPMI-8226, 48 h, read-out: Activity
Procedure, shortened: (§2)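 NCI-60 single-dose screen. Cells were grown in RPMI 1640 with 5% FBS and 2 mM L-glutamine and plated at 5,000–40,000 cells/well. After an overnight preincubation at 37 °C in 5% CO2, compound was added at a final 10 µM from a DMSO stock, with DMSO/PBS controls. After 48 h, cells were TCA-fixed and stained with 0.4% SRB, and absorbance was read at 515 nm. Growth is given as a percentage of untreated control.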

MOLT-4 = test: Growth inhibition of human MOLT4 cells assessed as growth percentage at 10 uM incubated for 48 hrs by sulforhodamine B assay relative to control; conditions: MOLT-4, 48 h, read-out: Activity
Procedure, shortened: (§3)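 NCI-60 one-dose screen. Cells in RPMI 1640 with 5% FBS and 2 mM L-glutamine, seeded at 5,000–40,000 cells/well according to doubling time, and preincubated overnight at 37 °C, 5% CO2. A time-zero plate was TCA-fixed at drug addition. Compound from DMSO stock, final 10 µM, 48 h; DMSO vehicle controls. Fixation with TCA, 10% final (16% for suspension cells). SRB stain, Tris solubilization, A515. Result given as % growth versus untreated cells.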

HOP-62 = test: Growth inhibition of human HOP62 cells assessed as growth percentage at 10 uM incubated for 48 hrs by sulforhodamine B assay relative to control; conditions: HOP-62, 48 h, read-out: Activity; procedure, shortened: as §3
HOP-92 = test: Growth inhibition of human HOP92 cells assessed as growth percentage at 10 uM incubated for 48 hrs by sulforhodamine B assay relative to control; conditions: HOP-92, 48 h, read-out: Activity; procedure, shortened: as §3
COLO 205 = test: Growth inhibition of human COLO205 cells assessed as growth percentage at 10 uM incubated for 48 hrs by sulforhodamine B assay relative to control; conditions: COLO 205, 48 h, read-out: Activity; procedure, shortened: as §1
HCT-116 = test: Growth inhibition of human HCT116 cells assessed as growth percentage at 10 uM incubated for 48 hrs by sulforhodamine B assay relative to control; conditions: HCT-116, 48 h, read-out: Activity; procedure, shortened: as §1
HCT-15 = test: Growth inhibition of human HCT15 cells assessed as growth percentage at 10 uM incubated for 48 hrs by sulforhodamine B assay relative to control; conditions: HCT-15, 48 h, read-out: Activity; procedure, shortened: as §1
HT-29 = test: Growth inhibition of human HT-29 cells assessed as growth percentage at 10 uM incubated for 48 hrs by sulforhodamine B assay relative to control; conditions: HT-29, 48 h, read-out: Activity; procedure, shortened: as §3
KM12 = test: Growth inhibition of human KM12 cells assessed as growth percentage at 10 uM incubated for 48 hrs by sulforhodamine B assay relative to control; conditions: KM12, 48 h, read-out: Activity; procedure, shortened: as §3
SW-620 = test: Growth inhibition of human SW620 cells assessed as growth percentage at 10 uM incubated for 48 hrs by sulforhodamine B assay relative to control; conditions: SW-620, 48 h, read-out: Activity; procedure, shortened: as §2
SNB-19 = test: Growth inhibition of human SNB19 cells assessed as growth percentage at 10 uM incubated for 48 hrs by sulforhodamine B assay relative to control; conditions: SNB-19, 48 h, read-out: Activity; procedure, shortened: as §2
SNB-75 = test: Growth inhibition of human SNB75 cells assessed as growth percentage at 10 uM incubated for 48 hrs by sulforhodamine B assay relative to control; conditions: SNB-75, 48 h, read-out: Activity; procedure, shortened: as §2
LOX IMVI = test: Growth inhibition of human LOXIMVI cells assessed as growth percentage at 10 uM incubated for 48 hrs by sulforhodamine B assay relative to control; conditions: read-out: Activity; procedure, shortened: as §3
Malme-3M = test: Growth inhibition of human MALME-3M cells assessed as growth percentage at 10 uM incubated for 48 hrs by sulforhodamine B assay relative to control; conditions: read-out: Activity; procedure, shortened: as §3
SK-MEL-2 = test: Growth inhibition of human SK-MEL-2 cells assessed as growth percentage at 10 uM incubated for 48 hrs by sulforhodamine B assay relative to control; conditions: SK-MEL-2, 48 h, read-out: Activity; procedure, shortened: as §2
OVCAR-5 = test: Growth inhibition of human OVCAR5 cells assessed as growth percentage at 10 uM incubated for 48 hrs by sulforhodamine B assay relative to control; conditions: OVCAR-5, 48 h, read-out: Activity; procedure, shortened: as §2
A498 = test: Growth inhibition of human A498 cells assessed as growth percentage at 10 uM incubated for 48 hrs by sulforhodamine B assay relative to control; conditions: A498, 48 h, read-out: Activity; procedure, shortened: as §1
TK-10 = test: Growth inhibition of human TK10 cells assessed as growth percentage at 10 uM incubated for 48 hrs by sulforhodamine B assay relative to control; conditions: TK-10, 48 h, read-out: Activity; procedure, shortened: as §2
MCF7 = test: Growth inhibition of human MCF7 cells assessed as growth percentage at 10 uM incubated for 48 hrs by sulforhodamine B assay relative to control; conditions: MCF7, 48 h, read-out: Activity; procedure, shortened: as §3
MDA-MB-231 = test: Growth inhibition of human MDA-MB-231 cells assessed as growth percentage at 10 uM incubated for 48 hrs by sulforhodamine B assay relative to control; conditions: MDA-MB-231, 48 h, read-out: Activity; procedure, shortened: as §3
Hs-578T = test: Growth inhibition of human Hs 578T cells assessed as growth percentage at 10 uM incubated for 48 hrs by sulforhodamine B assay relative to control; conditions: read-out: Activity; procedure, shortened: as §3
BT-549 = test: Growth inhibition of human BT549 cells assessed as growth percentage at 10 uM incubated for 48 hrs by sulforhodamine B assay relative to control; conditions: BT-549, 48 h, read-out: Activity; procedure, shortened: as §1
T47D = test: Growth inhibition of human T47D cells assessed as growth percentage at 10 uM incubated for 48 hrs by sulforhodamine B assay relative to control; conditions: read-out: Activity; procedure, shortened: as §2
MDA-MB-468 = test: Growth inhibition of human MDA-MB-468 cells assessed as growth percentage at 10 uM incubated for 48 hrs by sulforhodamine B assay relative to control; conditions: MDA-MB-468, 48 h, read-out: Activity; procedure, shortened: as §3

Row | SMILES | growth at 10 µM (CCRF-CEM) [%] | growth at 10 µM (A549) [%] | growth at 10 µM (RPMI-8226) [%] | growth at 10 µM (MOLT-4) [%] | growth at 10 µM (HOP-62) [%] | growth at 10 µM (HOP-92) [%] | growth at 10 µM (COLO 205) [%] | growth at 10 µM (HCT-116) [%] | growth at 10 µM (HCT-15) [%] | growth at 10 µM (HT-29) [%] | growth at 10 µM (KM12) [%] | growth at 10 µM (SW-620) [%] | growth at 10 µM (SNB-19) [%] | growth at 10 µM (SNB-75) [%] | growth at 10 µM (LOX IMVI) [%] | growth at 10 µM (Malme-3M) [%] | growth at 10 µM (SK-MEL-2) [%] | growth at 10 µM (OVCAR-5) [%] | growth at 10 µM (A498) [%] | growth at 10 µM (TK-10) [%] | also measured
1 | O=C1NC2=C(C(=O)c3ccccc32)C(c2ccc3c(c2)OCO3)N1 (racemic) | 103 | 106 | 107 | 104 | 96.1 | 99 | 115 | 108 | 105 | 107 | 111 | 104 | 97.9 | 78.5 | 96.8 | 106 | 108 | 105 | 112 | 96.1 | growth at 10 µM (MCF7): 96.5%; growth at 10 µM (MDA-MB-231): 109%; growth at 10 µM (Hs-578T): 98.8%; growth at 10 µM (BT-549): 102%; growth at 10 µM (T47D): 95%; growth at 10 µM (MDA-MB-468): 114%
2 | CC1(C)CC(=O)C2=C(C1)NC(=O)NC2c1ccc2c(c1)OCO2 (racemic) | 111 | 108 | 110 | 95.9 | 122 | 112 | 125 | 101 | 103 | 114 | 108 | 109 | 108 | 97.5 | 99.3 | 100 | 104 | 108 | 124 | 106 | growth at 10 µM (MCF7): 98.3%; growth at 10 µM (MDA-MB-231): 111%; growth at 10 µM (Hs-578T): 113%; growth at 10 µM (BT-549): 109%; growth at 10 µM (T47D): 106%; growth at 10 µM (MDA-MB-468): 118%
3 | CC(=O)C1=C(C)Nc2nc3ccccc3n2C1c1ccc2c(c1)OCO2 (racemic) | 94.8 | 99 | 96.4 | 102 | 94.7 | 91 | 114 | 98.9 | 98.2 | 105 | 96.4 | 104 | 99.6 | 88.2 | 94.9 | 105 | 130 | 113 | 112 | 104 | growth at 10 µM (MCF7): 96.4%; growth at 10 µM (MDA-MB-231): 93.5%; growth at 10 µM (Hs-578T): 99.8%; growth at 10 µM (BT-549): 102%; growth at 10 µM (T47D): 86.3%; growth at 10 µM (MDA-MB-468): 109%
